≈ marks a conversion by molar mass, not a printed value.
System: Mycobacterium tuberculosis
Test: Antitubercular activity against Mycobacterium tuberculosis H37Rv assessed as drug level causing 90% growth inhibition after 7 days by microbroth dilution method
Assay type: functional
Details: for MIC: Mycobacterium tuberculosis, H37Rv, 168 h
Procedure, shortened: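 Two-fold serial dilutions in 7H9 broth with 10% albumin-dextrose complex and 0.05% (v/v) Tween80, in round-bottom microtiter plates, with final concentrations starting at 200 μg/mL. Equal volume of H37Rv broth inoculum added. Incubated aerobically at 37°C for 7 days and read visually. MIC taken as the lowest concentration inhibiting 90% of growth relative to the no-drug control.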

Row | Compound | -logMIC | MIC [µg/mL]
1 | O=C(NCc1ccc(N2CCN(Cc3ccccc3)CC2)cc1)c1ccc([N+](=O)[O-])o1 | 2.4296 | 1.56 (≈ 3.71 µM)
2 | O=C(NCc1ccc(N2CCS(=O)(=O)CC2)cc1)c1ccc([N+](=O)[O-])o1 | 0.8801 | 50 (≈ 132 µM)
3 | O=C(NCc1ccc(N2CCCN(Cc3ccccc3)CC2)cc1)c1ccc([N+](=O)[O-])o1 | 3.0309 | 0.4 (≈ 0.921 µM)
4 | CC(C)(C)OC(=O)N1CCN(c2ccc(CNC(=O)c3ccc([N+](=O)[O-])o3)cn2)CC1 | 5.7318 | 0.0008 (≈ 0.00185 µM)
5 | CCOC(=O)N1CCN(c2ccc(CNC(=O)c3ccc([N+](=O)[O-])o3)cc2)CC1 | 4.8123 | 0.0062 (≈ 0.0154 µM)
6 | O=C(NCc1ccco1)c1ccc([N+](=O)[O-])o1 | 1.5774 | 6.25 (≈ 26.5 µM)
7 | CN1CCN(c2ccc3c(c2)CCN(C(=O)c2ccc([N+](=O)[O-])o2)C3)CC1 | 3.8697 | 0.05 (≈ 0.135 µM)
8 | O=C(NCc1ccc(C(F)(F)F)cc1)c1ccc([N+](=O)[O-])o1 | 3.7983 | 0.05 (≈ 0.159 µM)
9 | O=C(c1ccc([N+](=O)[O-])o1)N1CCC(Oc2ccc(OC(F)(F)F)cc2)CC1 | 5.6993 | 0.0008 (≈ 0.002 µM)
10 | NC1CCN(c2ccc(CNC(=O)c3ccc([N+](=O)[O-])o3)cc2)C1 (configuration not stated) | 2.6172 | 0.8 (≈ 2.42 µM)
11 | COC(=O)NC(=O)c1ccc([N+](=O)[O-])o1 | 2.7286 | 0.4 (≈ 1.87 µM)
